From ChEMBL document CHEMBL4118144, “Design, Synthesis, and Testing of Potent, Selective Hepsin Inhibitors via Application of an Automated Closed-Loop Optimization Platform” (J Med Chem, 2018) come the findings set out here.

The target of experiment [1] is T1, Serine protease hepsin (Homo sapiens, UniProt P05981). The experiment can be described thus: Inhibition of hepsin-mediated conversion of Pro-HGF into active form in human Hs578T cells assessed as decrease in MET phosphorylation at 1 to 10 uM preincubated for 30 mins followed by recombinant human pro-HGF addition measured after 30 mins by immunoblot method. Type of experiment: cell-based. Put shortly: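 Hs578T or HCC1937 breast cells incubated with DMSO or inhibitor, then 50 ng/mL recombinant human Pro-HGF added; MET pathway activation (phospho-MET) assessed by immunoblotting.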
(Immunoblotting shows a protein as a band on a membrane.)

For experiment [2], the target named is Serine protease hepsin (Homo sapiens, UniProt P05981, D161E/R162K). Kind of experiment: Inhibition of recombinant C-terminal His10-tagged human Hepsin (R45 to […] residues) D161E/ R162K double mutant expressed in mouse NS0 cells using Boc-QRR-AMC as substrate after 15 mins by automated fluorescence assay. In short, it runs like this:
(§1)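 On-line assay integrated with the flow-synthesis platform: a 20 µL aliquot of each product solution captured automatically, HPLC-purified, then diluted and assayed.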

Experiment [3] addresses T1, Serine protease hepsin. Kind of experiment: Inhibition of doxycycline induced Hepsin in human MCF10A cells using Boc-QRR-AMC as substrate preincubated for 24 hrs followed by doxycycline induction for 24 hrs and subsequent addition of substrate by fluorescence assay. The format is cell-based.
Experiment [4] concerns the target T1, Serine protease hepsin. Kind of experiment: Inhibition of recombinant Hepsin (unknown origin).
Experiment [5] addresses Urokinase-type plasminogen activator (Homo sapiens, UniProt P00749). The experiment can be described thus: Inhibition of recombinant C-terminal His10-tagged human uPA (M1 to L431 residues) expressed in mouse NS0 cells using Z-GGR-AMC as substrate after 15 mins by automated fluorescence assay. In short, it runs like this: as §1
The target of experiment [6] is T1, Serine protease hepsin. The experiment can be described thus: Inhibition of doxycycline induced hepsin-mediated loss of desmosomal junctions in human MCF10A cells at 1 to 10 uM preincubated for 30 mins followed by doxycycline addition measured after 6 hrs by desmoglein 2 staining-based confocal immunofluorescence microscopic analysis. Type of experiment: cell-based. In short, it runs like this: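 MCF10A-Indu20-hepsin cells on coverslips pretreated 30 min with 1 or 10 µM compound or DMSO, then 100 ng/mL Dox for 6 h. Desmoglein 2 immunofluorescence: continuous pericellular staining scored positive, discontinuous or absent scored negative. Cells counted in 10 fields per treatment across three biological replicates; reported as percentages.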

In experiment [7] the target is T1, Serine protease hepsin. The experiment can be described thus: Inhibition of doxycycline induced Hepsin in human MCF10A cells assessed as prevention in loss of HAI-1 level at 10 uM preincubated for 30 mins followed by doxycycline addition measured after 6 hrs by Immunoblot assay. Type of experiment: cell-based. Put shortly: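 MCF10A-Indu20-hepsin cells (Dox-inducible hepsin) pretreated 30 min with compound or DMSO, then hepsin induced with 100 ng/mL doxycycline for 6 h; HAI-1 protein scored by immunoblot.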

pIC50: −log10 of the molar value. Activity calls are given as the source filed them. No cut-off for these calls is given here.

T1 sequence (P05981 1-162 limits assumed): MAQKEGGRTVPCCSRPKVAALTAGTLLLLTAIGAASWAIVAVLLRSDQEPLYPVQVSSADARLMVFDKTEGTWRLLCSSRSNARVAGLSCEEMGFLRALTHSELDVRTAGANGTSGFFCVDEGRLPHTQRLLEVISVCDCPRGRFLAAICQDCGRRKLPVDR
T1 sequence (P05981 163-417 limits assumed): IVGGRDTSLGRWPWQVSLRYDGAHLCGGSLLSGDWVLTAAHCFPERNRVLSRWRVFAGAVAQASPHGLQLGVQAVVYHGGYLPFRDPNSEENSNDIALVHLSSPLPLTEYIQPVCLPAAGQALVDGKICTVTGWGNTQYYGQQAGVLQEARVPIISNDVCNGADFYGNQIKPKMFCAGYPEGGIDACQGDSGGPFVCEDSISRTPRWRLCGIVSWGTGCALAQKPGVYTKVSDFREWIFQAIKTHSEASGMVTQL

In the case of `CCOC(=O)N1CCN(C(=O)[C@@H](Cc2cccc(C(=N)N)c2)NS(=O)(=O)c2c(C(C)C)cc(C(C)C)cc2C(C)C)CC1`, the inhibition entry at Serine protease hepsin [1] is “Active”. For the same compound, the pIC50 on Serine protease hepsin [2] is 5.47; against Serine protease hepsin [3] it was 5.19; at Serine protease hepsin [4] it was 5.52; in experiment [5] it was 6.55. Moreover, the inhibition result on Serine protease hepsin [6] and on Serine protease hepsin [7] was “inactive” throughout.

As a reminder, the pIC50 is the IC50 on a negative log10 scale, so that one unit is a factor of ten.
